Reference: ChEMBL document CHEMBL3098105, “7,7'-Diazaindirubin--a small molecule inhibitor of casein kinase 2 in vitro and in cells” (Bioorg Med Chem, 2014)
Calls of active or inactive are those of the source. No cut-off for these calls is given here.

Columns and labels:
[1] = target: Testis-specific serine/threonine-protein kinase 1 (Homo sapiens) (UniProt Q9BXA7); assay: Inhibition of human TSSK1 assessed as residual activity at 1 uM relative to control
[2] = target: Receptor tyrosine-protein kinase erbB-2 (Homo sapiens) (UniProt P04626); assay: Inhibition of ERBB2 (unknown origin) assessed as residual activity at 10 uM relative to control
[3] = target: Serine/threonine-protein kinase NLK (Homo sapiens) (UniProt Q9UBE8); assay: Inhibition of human NLK assessed as residual activity at 1 uM relative to control
[4] = test system: A498; assay: Antiproliferative activity against human A498 cells after 3 days by sulforhodamine B assay; format: functional; details: A498, 72 h
In short: (§1)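 Tested in the NCI 60 cell line panel. GI50 is the concentration giving 50% inhibition of cell growth, and values are the mean of two series of tests.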

[5] = target: Tyrosine-protein kinase Yes (Homo sapiens) (UniProt P07947); assay: Inhibition of human Yes assessed as residual activity at 1 uM relative to control
[6] = test system: NCI-H460; assay: Antiproliferative activity against human NCI-H460 cells after 3 days by sulforhodamine B assay; format: functional; details: NCI-H460, 72 h; in short: as §1
[7] = target: Serine/threonine-protein kinase TAO3 (Homo sapiens) (UniProt Q9H2K8); assay: Inhibition of human TAO3 assessed as residual activity at 1 uM relative to control
[8] = target: Platelet-derived growth factor receptor alpha (Homo sapiens) (UniProt P16234); assay: Inhibition of PDGFR-alpha (unknown origin) assessed as residual activity at 10 uM relative to control
[9] = Antiproliferative activity against human OVCAR4 cells after 3 days by sulforhodamine B assay; format: functional; details: OVCAR-4, 72 h; in short: as §1
[10] = target: Tyrosine-protein kinase SYK (Homo sapiens) (UniProt P43405); assay: Inhibition of human Syk assessed as residual activity at 1 uM relative to control
[11] = test system: SK-OV-3; assay: Antiproliferative activity against human SKOV3 cells after 3 days by sulforhodamine B assay; format: functional; details: SK-OV-3, 72 h; in short: as §1
[12] = target: Serine/threonine-protein kinase 17A (Homo sapiens) (UniProt Q9UEE5); assay: Inhibition of human DRAK1 assessed as residual activity at 1 uM relative to control
Serine/threonine-protein kinase 17A (Homo sapiens), sequence (Q9UEE5 whole entry): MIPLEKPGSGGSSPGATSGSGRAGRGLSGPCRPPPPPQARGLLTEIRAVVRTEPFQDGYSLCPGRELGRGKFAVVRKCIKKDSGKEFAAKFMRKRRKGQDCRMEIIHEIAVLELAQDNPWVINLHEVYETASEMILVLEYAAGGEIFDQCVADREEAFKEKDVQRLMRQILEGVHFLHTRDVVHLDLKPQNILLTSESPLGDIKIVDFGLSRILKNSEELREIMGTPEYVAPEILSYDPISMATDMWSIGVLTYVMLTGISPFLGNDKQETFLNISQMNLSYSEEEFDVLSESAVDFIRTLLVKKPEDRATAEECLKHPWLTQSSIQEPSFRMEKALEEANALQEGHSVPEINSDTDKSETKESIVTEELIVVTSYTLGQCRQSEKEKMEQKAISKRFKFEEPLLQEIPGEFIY

[13] = test system: HCT-116; assay: Antiproliferative activity against human HCT116 cells after 3 days by sulforhodamine B assay; format: functional; details: HCT-116, 72 h; in short: as §1
[14] = target: Macrophage colony-stimulating factor 1 receptor (Homo sapiens) (UniProt P07333); assay: Inhibition of human Fms assessed as residual activity at 1 uM relative to control
[15] = target: Cyclin-dependent kinase 5/CDK5 activator 1 (Homo sapiens) (UniProt Q00535+Q15078); assay: Inhibition of CDK5/p35NCK (unknown origin) assessed as residual activity at 10 uM relative to control; format: protein-complex assay
[16] = target: Rhodopsin kinase GRK7 (Homo sapiens) (UniProt Q8WTQ7); assay: Inhibition of human GRK7 assessed as residual activity at 1 uM relative to control
[17] = target: Serine/threonine-protein kinase WNK2 (Homo sapiens) (UniProt Q9Y3S1); assay: Inhibition of human WNK2 assessed as residual activity at 1 uM relative to control
Serine/threonine-protein kinase WNK2 (Homo sapiens), sequence (Q9Y3S1 whole entry): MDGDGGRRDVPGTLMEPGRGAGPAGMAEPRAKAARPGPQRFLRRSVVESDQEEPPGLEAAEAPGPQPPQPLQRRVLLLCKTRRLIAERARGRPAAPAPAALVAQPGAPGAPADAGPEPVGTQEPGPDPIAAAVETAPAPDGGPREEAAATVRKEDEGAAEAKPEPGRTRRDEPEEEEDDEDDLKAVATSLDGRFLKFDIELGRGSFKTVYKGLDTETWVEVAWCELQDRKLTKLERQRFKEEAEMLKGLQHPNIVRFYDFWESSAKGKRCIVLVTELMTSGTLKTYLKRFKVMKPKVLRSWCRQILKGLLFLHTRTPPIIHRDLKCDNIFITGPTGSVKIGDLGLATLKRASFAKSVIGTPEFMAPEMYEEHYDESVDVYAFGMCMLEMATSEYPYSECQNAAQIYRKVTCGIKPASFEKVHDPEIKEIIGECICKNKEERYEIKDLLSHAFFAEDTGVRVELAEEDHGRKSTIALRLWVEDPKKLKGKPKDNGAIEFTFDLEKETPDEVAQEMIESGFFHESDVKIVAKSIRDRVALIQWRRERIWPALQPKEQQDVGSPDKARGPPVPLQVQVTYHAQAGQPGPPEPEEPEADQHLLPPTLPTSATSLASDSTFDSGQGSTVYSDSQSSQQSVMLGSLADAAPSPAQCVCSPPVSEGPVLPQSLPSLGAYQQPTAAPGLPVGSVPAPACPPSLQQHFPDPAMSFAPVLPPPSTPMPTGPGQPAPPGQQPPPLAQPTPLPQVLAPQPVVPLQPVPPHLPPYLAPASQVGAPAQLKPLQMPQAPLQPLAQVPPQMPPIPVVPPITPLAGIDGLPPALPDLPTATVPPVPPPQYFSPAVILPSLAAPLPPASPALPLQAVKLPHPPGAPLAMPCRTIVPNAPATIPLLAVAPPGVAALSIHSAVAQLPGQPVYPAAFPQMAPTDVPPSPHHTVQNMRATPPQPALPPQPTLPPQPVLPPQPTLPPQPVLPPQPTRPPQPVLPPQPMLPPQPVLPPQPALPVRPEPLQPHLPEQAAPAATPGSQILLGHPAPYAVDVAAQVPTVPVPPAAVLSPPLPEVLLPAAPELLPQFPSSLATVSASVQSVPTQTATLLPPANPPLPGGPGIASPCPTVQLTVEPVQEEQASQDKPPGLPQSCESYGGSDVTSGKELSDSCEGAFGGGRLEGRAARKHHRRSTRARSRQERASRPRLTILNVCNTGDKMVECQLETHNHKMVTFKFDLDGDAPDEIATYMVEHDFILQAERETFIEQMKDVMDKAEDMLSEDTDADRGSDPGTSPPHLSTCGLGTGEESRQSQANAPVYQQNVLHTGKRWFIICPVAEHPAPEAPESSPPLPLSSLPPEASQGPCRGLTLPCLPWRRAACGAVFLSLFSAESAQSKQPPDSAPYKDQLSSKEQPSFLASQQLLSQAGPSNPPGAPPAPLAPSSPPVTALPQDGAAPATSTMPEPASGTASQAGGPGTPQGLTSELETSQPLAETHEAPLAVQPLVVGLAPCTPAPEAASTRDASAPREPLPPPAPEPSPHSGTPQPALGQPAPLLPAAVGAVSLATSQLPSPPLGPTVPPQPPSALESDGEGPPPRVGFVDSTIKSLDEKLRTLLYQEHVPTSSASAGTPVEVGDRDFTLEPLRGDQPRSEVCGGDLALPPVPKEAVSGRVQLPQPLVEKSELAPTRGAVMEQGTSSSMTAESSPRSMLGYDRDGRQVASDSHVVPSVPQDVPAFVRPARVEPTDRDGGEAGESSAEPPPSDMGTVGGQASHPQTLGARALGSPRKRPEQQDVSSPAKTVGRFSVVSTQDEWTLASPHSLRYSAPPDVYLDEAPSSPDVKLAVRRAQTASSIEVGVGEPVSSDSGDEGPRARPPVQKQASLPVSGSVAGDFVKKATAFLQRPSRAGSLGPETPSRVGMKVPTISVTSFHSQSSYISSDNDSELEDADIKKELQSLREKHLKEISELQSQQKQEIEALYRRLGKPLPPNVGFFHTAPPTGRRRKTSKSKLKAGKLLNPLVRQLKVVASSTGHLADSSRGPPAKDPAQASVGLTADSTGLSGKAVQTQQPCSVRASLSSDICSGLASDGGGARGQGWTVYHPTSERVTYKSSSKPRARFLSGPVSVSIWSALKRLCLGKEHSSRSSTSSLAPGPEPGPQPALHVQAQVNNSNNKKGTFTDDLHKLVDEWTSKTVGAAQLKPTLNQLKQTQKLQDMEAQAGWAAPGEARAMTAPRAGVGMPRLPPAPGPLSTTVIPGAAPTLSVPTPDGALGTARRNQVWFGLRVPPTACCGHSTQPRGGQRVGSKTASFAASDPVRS

[18] = test system: MCF7; assay: Induction of late stage apoptosis in human MCF7 cells expressing CK2 at 0.25 to 4 uM after 24 hrs using propidium iodide/annexin V staining by FACS analysis; format: functional, cell-based
In short: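 MCF7 cells were then treated for 24 h, stained with FITC-annexin V in HEPES pH 7.4 binding buffer with 1.8 mM CaCl2 (15 min, dark, room temperature), then with PI (10 min), and analysed by FACS.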

[19] = target: Tyrosine-protein kinase ABL1 (Homo sapiens) (UniProt P00519); assay: Inhibition of human Abl assessed as residual activity at 1 uM relative to control
[20] = target: T1, Serine/threonine-protein kinase Chk1 (Homo sapiens) (UniProt O14757); assay: Inhibition of CHK1 (unknown origin) assessed as residual activity at 10 uM relative to control
T1 sequence (whole entry): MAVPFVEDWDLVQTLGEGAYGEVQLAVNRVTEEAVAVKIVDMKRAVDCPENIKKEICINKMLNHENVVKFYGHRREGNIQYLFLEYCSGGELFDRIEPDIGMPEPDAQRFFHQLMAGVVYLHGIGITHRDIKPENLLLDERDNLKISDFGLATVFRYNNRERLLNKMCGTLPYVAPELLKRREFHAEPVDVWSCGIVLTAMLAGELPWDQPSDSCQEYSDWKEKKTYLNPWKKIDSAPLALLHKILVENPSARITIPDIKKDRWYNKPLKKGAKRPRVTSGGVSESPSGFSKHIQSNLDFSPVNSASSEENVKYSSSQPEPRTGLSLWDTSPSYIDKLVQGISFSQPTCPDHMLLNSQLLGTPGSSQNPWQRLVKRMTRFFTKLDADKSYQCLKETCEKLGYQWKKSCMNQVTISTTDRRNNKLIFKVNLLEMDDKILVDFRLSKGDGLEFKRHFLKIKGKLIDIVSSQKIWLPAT

[21] = target: BDNF/NT-3 growth factors receptor (Homo sapiens) (UniProt Q16620); assay: Inhibition of human TrkB assessed as residual activity at 1 uM relative to control
BDNF/NT-3 growth factors receptor (Homo sapiens), sequence (Q16620 32-822 limits assumed): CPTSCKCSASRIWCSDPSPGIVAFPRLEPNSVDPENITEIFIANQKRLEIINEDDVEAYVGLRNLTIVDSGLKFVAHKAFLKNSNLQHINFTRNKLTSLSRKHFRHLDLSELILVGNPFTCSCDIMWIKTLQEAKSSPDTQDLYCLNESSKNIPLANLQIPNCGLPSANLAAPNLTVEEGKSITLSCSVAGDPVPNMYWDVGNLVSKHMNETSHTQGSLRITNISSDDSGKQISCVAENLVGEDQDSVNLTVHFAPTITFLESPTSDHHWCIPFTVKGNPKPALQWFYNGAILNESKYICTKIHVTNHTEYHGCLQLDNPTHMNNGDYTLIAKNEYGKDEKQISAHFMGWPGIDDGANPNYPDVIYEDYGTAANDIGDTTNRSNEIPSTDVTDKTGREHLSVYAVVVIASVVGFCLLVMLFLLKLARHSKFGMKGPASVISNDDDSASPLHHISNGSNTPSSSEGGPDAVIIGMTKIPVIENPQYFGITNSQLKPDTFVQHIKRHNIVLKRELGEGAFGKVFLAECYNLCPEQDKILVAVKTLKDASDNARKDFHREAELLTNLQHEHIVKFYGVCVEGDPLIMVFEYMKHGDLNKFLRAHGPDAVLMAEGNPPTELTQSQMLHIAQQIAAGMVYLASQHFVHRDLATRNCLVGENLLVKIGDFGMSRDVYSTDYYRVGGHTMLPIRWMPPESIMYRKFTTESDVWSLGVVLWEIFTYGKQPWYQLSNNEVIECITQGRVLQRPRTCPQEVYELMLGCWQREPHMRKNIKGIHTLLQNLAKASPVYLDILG

[22] = target: Ephrin type-A receptor 1 (Homo sapiens) (UniProt P21709); assay: Inhibition of human EphA1 assessed as residual activity at 1 uM relative to control
[23] = target: ALK tyrosine kinase receptor (Homo sapiens) (UniProt Q9UM73); assay: Inhibition of human ALK assessed as residual activity at 1 uM relative to control
ALK tyrosine kinase receptor (Homo sapiens), sequence (Q9UM73 19-1620 limits assumed): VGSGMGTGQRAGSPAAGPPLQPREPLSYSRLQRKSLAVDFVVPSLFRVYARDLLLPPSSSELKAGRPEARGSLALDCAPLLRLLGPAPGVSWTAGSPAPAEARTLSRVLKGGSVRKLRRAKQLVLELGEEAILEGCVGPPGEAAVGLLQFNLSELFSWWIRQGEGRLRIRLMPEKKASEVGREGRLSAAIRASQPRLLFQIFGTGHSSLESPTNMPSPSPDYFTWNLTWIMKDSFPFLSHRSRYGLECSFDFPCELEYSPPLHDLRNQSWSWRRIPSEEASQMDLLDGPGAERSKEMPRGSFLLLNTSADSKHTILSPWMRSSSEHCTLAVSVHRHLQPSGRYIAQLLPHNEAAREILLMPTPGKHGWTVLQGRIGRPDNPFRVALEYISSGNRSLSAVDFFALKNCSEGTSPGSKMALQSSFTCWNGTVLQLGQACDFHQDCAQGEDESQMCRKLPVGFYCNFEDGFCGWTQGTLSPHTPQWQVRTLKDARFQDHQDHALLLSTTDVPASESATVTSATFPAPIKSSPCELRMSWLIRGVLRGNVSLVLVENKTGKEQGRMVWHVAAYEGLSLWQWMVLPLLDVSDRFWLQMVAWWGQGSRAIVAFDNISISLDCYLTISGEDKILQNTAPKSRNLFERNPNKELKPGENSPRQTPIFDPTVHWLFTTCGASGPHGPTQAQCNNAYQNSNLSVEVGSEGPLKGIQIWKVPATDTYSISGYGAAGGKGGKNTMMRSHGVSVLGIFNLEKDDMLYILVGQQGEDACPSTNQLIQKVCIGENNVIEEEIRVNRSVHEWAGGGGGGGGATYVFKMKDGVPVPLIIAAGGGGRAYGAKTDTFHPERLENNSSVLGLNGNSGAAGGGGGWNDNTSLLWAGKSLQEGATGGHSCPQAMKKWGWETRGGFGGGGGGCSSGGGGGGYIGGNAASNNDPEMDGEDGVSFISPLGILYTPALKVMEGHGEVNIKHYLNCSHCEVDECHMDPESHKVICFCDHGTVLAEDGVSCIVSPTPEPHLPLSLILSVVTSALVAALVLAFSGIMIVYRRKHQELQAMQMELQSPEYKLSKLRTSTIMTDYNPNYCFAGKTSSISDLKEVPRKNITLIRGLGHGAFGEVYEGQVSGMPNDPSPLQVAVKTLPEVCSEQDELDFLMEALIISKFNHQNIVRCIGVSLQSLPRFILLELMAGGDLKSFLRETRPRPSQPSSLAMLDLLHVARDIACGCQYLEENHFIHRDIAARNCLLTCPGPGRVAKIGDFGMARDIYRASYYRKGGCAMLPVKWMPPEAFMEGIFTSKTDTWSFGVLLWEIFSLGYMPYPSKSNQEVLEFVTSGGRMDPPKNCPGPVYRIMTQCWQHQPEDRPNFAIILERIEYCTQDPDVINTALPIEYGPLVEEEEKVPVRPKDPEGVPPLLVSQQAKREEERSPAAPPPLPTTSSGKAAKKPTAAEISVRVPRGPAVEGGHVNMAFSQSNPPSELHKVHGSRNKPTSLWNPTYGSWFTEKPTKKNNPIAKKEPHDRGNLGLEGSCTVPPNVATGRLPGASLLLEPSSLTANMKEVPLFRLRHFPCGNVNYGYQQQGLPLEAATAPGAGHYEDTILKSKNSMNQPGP

[24] = target: Casein kinase II (Homo sapiens) (UniProt P67870+P68400+P19784); assay: Inhibition of human CK2 assessed as residual activity at 1 uM relative to control; format: protein-complex assay
[25] = target: Eukaryotic elongation factor 2 kinase (Homo sapiens) (UniProt O00418); assay: Inhibition of human eEF-2K assessed as residual activity at 1 uM relative to control

Work on `O=C1Nc2ncccc2/C1=C1/Nc2ncccc2C1=O` yielded an Activity [1] of 85%, an Activity [2] of 102% and an Activity [3] of 123%. For the same compound, the GI50 [4] was 1660 nM, the Activity [5] was 120% and the GI50 [6] was 307 nM. The Activity [7] was 96%, the Activity [8] was 88% and the GI50 [9] was 1090 nM. The Activity [10] was 91%, the GI50 [11] was 3950 nM and the Activity [12] was 99%. The GI50 [13] was 1010 nM, the Activity [14] was 91% and the Activity [15] was 104%. For the same compound, the Activity [16] was 96%, the Activity [17] was 102% and the Activity [18] was “Active”. It also gave an Activity [19] of 122%, an Activity [20] of 99% and an Activity [21] of 105%. For the same compound, the Activity [22] was 111%, the Activity [23] was 97% and the Activity [24] was 49%. It also gave an Activity [25] of 94%.
